Activity calls are given as the source filed them. The calls are words filed in the database; no cut-off is given here.
Columns and labels:
HepG2 = assay: Antiproliferative activity against human HepG2 cells after 48 hrs by SRB method; type: functional, cell-based; conditions: HepG2, 48 h
Method in brief: (§1)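 SRB assay. Cells in DMEM high glucose with 10% FBS were seeded at 5000/well and grown 24 h; a day-0 plate was fixed at that point. Compounds were added in triplicate for 48 h. IC50 came from nonlinear regression of dose–response curves from at least two independent experiments.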

Tubulin (Homo sapiens) [1] = target: T1, Tubulin (Homo sapiens) (UniProt P68371+Q9H4B7+P0DPH7+P68366+Q13509+Q71U36+P04350+Q3ZCM7+P07437+P68363+Q9BQE3+Q6PEY2+Q13885+Q9BVA1+Q9BUF5); assay: Inhibition of tubulin polymerization (unknown origin) at 20 uM by DAPI staining-based fluorescence microscopy; type: protein-complex assay
A549 [2] = assay: Antiproliferative activity against human A549 cells after 48 hrs by SRB method; type: functional, cell-based; conditions: A549, 48 h
Method in brief: (§2)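 SRB assay. Cells in DMEM high glucose with 10% FBS were seeded at 5000/well and grown 24 h; a day-0 plate was fixed at that point. Compounds were added in triplicate for 48 h. Cells were fixed with TCA at 4 °C for 1 h, stained with 0.4% SRB, and the dye was solubilized in 10 mM Tris pH 10.4. OD was read at 515 nm with day-0 OD subtracted. IC50 came from nonlinear regression of dose–response curves from at least two independent experiments.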

SW480 = assay: Antiproliferative activity against human SW480 cells after 48 hrs by SRB method; type: functional, cell-based; conditions: SW480, 48 h; method in brief: as §1
[3] = Antiproliferative activity against human CNE2 cells after 48 hrs by SRB method; type: functional, cell-based; conditions: CNE-2, 48 h; method in brief: as §1
MCF7 [4] = assay: Antiproliferative activity against human MCF7 cells after 48 hrs by SRB method; type: functional, cell-based; conditions: MCF7, 48 h; method in brief: as §1
[5] = Antiproliferative activity against human HCT8 cells after 48 hrs by SRB method; type: functional, cell-based; conditions: HCT-8, 48 h; method in brief: as §1
MCF7 [6] = assay: Antiproliferative activity against doxorubicin-resistant human MCF7 cells after 48 hrs by SRB method; type: functional, cell-based; conditions: MCF7, 48 h; method in brief: as §1
A549 [7] = assay: Cell cycle arrest in human A549 cells assessed as accumulation at G2/M phase at 62.5 nM after 24 hrs by Hoechst 33342 staining-based ArrayScanVTI analysis; type: functional
Method in brief: (§3)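 A549 cells were seeded at 5000/well, cultured overnight, then treated 24 h over a 7.81–250 concentration series. Cells were fixed in prewarmed paraformaldehyde 10 min, permeabilized with Triton X-100, and nuclei stained with Hoechst 33342. Imaging was by ArrayScan VTI high-content analysis. Phase percentage = cells within a gated fluorescence intensity / total cells counted.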

A2780 [8] = assay: Drug resistance index, ratio of IC50 for taxol-resistant human A2780 cells to IC50 for human A2780 cells; type: functional
Method in brief: (§4)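 Drug resistance index = IC50 in the resistant line / IC50 in its parental line. […] Pairs: A549/CDDP vs A549, MCF-7/DOX vs MCF-7, A2780/TAX vs A2780, HCT-8/VCT vs HCT-8.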

[9] = Antiproliferative activity against vincristine-resistant human HCT8 cells after 48 hrs by SRB method; type: functional, cell-based; conditions: HCT-8, 48 h; method in brief: as §2
MCF7 [10] = assay: Drug resistance index, ratio of IC50 for doxorubicin-resistant human MCF7 cells to IC50 for human MCF7 cells; type: functional; method in brief: as §4
A549 [11] = assay: Drug resistance index, ratio of IC50 for cis-platinum-resistant human A549 cells to IC50 for human A549 cells; type: functional; method in brief: as §4
[12] = Drug resistance index, ratio of IC50 for vincristine-resistant human HCT8 cells to IC50 for human HCT8 cells; type: functional, HCT-8; method in brief: as §4
A549 [13] = assay: Antiproliferative activity against cis-platinum-resistant human A549 cells after 48 hrs by SRB method; type: functional, cell-based; conditions: A549, 48 h; method in brief: as §2
A549 [14] = assay: Cell cycle arrest in human A549 cells assessed as accumulation at G2/M phase at 7.81 to 250 nM after 24 hrs by Hoechst 33342 staining-based ArrayScanVTI analysis; type: functional; method in brief: as §3
Tubulin = assay: Inhibition of tubulin polymerization (unknown origin) by DAPI staining-based fluorescence microscopy; type: protein-complex assay, Homo sapiens
Method in brief: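 Purified tubulin (99% pure; 20 μM as supplied) mixed with compound in general tubulin buffer (80 mM PIPES pH 6.9, 2.0 mM MgCl₂, 0.5 mM EGTA) with 1 mM GTP, 20% glycerol and DAPI reporter. Polymerization tracked kinetically at 37 °C as fluorescence rise (ex 360, em 450 nm). Duplicate wells per concentration. IC50 from at least two independent experiments.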

A2780 [15] = assay: Antiproliferative activity against human A2780 cells after 48 hrs by SRB method; type: functional, cell-based; conditions: A2780, 48 h; method in brief: as §1
A2780 [16] = assay: Antiproliferative activity against taxol-resistant human A2780 cells after 48 hrs by SRB method; type: functional, cell-based; conditions: A2780, 48 h; method in brief: as §1
Tubulin (Homo sapiens) [17] = target: T1, Tubulin (Homo sapiens); assay: Inhibition of tubulin polymerization (unknown origin) at 5 uM by DAPI staining-based fluorescence microscopy; type: protein-complex assay

| SMILES | IC50 (HepG2) [nM] | inhibition (Tubulin (Homo sapiens) [1]) | IC50 (A549 [2]) [nM] | IC50 (SW480) [nM] | IC50 [3] [nM] | IC50 (MCF7 [4]) [nM] | IC50 [5] [nM] | IC50 (MCF7 [6]) [nM] | Activity (A549 [7]) | Ratio IC50 (A2780 [8]) | IC50 [9] [nM] | Ratio IC50 (MCF7 [10]) | Ratio IC50 (A549 [11]) | Ratio IC50 [12] | IC50 (A549 [13]) [nM] | Activity (A549 [14]) | IC50 (Tubulin) [nM] | IC50 (A2780 [15]) [nM] | IC50 (A2780 [16]) [nM] | inhibition (Tubulin (Homo sapiens) [17]) |
| --- | --- | --- | --- | --- | --- | --- | --- | --- | --- | --- | --- | --- | --- | --- | --- | --- | --- | --- | --- | --- |
| COc1ccc(-c2ccccc2C(=O)/C=C/c2ccc(F)cc2)cc1OC | 4300 | inactive | 8600 | 6800 | 5400 | 7100 | – | – | – | – | – | – | – | – | – | – | – | – | – | – |
| COc1ccc(-c2ccccc2C(=O)/C=C/c2ccc(Br)cc2)cc1OC | 3300 | inactive | 6800 | 6500 | 4800 | 8300 | – | – | – | – | – | – | – | – | – | – | – | – | – | – |
| COc1ccc(/C=C/C(=O)c2ccccc2-c2ccc(F)cc2)cc1B(O)O | 30 | – | 82 | 41 | 21 | 220 | 63 | 24 | Active | 3.6 | 84 | 0.6 | 1.1 | 1.3 | 74 | Active | 3400 | 63 | 230 | – |
| COc1ccc(OC)c(/C=C/C(=O)c2ccccc2-c2ccc(OC)c(OC)c2)c1 | 2100 | Active | 4100 | 5200 | 2400 | 3100 | – | – | – | – | – | – | – | – | – | – | – | – | – | – |
| COc1ccc(/C=C/C(=O)c2ccccc2-c2ccc(F)cc2)cc1O | 23 | – | 65 | 57 | 87 | 190 | 38 | 7 | Active | 18 | 420 | 0.04 | 10 | 11 | 430 | Active | 1300 | 27 | 500 | – |
| COc1ccc(/C=C/C(=O)c2ccccc2-c2cccc(F)c2)cc1 | 110 | – | 280 | 140 | 73 | 640 | 200 | 84 | – | 5.2 | 220 | 0.64 | 2.1 | 1.1 | 480 | – | 4000 | 160 | 860 | – |
| O=C(/C=C/c1cccs1)c1ccccc1-c1ccc(F)cc1 | 6200 | Active | 12000 | 16000 | 5900 | 9500 | – | – | – | – | – | – | – | – | – | – | – | – | – | – |
| CC(=O)O[C@H]1C(=O)[C@@]2(C)[C@H]([C@H](OC(=O)c3ccccc3)[C@]3(O)C[C@H](OC(=O)[C@H](O)[C@@H](NC(=O)c4ccccc4)c4ccccc4)C(C)=C1C3(C)C)[C@]1(OC(C)=O)CO[C@@H]1C[C@@H]2O [PACLITAXEL] | 28 | – | – | 7 | – | – | 21 | – | – | – | 2600 | – | – | – | – | – | – | – | – | – |
| COc1ccc(/C=C/C(=O)c2ccccc2-c2ccc(OC)c(OC)c2)cc1OC | 3200 | – | 8500 | 7600 | 2500 | 4900 | – | – | – | – | – | – | – | – | – | – | – | – | – | inactive |
| COc1ccc(/C=C/C(=O)c2ccccc2-c2cc(OC)c(OC)c(OC)c2)cc1O | 190 | – | 290 | 300 | 790 | 680 | 520 | 170 | – | 4.3 | 2000 | 0.24 | 2 | 4 | 590 | – | 2800 | 380 | 1600 | – |
| COc1cc(/C=C/C(=O)c2ccccc2-c2ccc(F)cc2)ccc1O | 2800 | – | 7600 | 6600 | 2500 | 4000 | – | – | – | – | – | – | – | – | – | – | – | – | – | inactive |
| COc1cccc(/C=C/C(=O)c2ccccc2-c2ccc(F)cc2)c1OC | 5000 | Active | 7100 | 5700 | 5200 | 5300 | – | – | – | – | – | – | – | – | – | – | – | – | – | – |
| COc1cccc2c1C(=O)c1c(O)c3c(c(O)c1C2=O)C[C@@](O)(C(=O)CO)C[C@@H]3O[C@H]1C[C@H](N)[C@H](O)[C@H](C)O1 [DOXORUBICIN] | – | – | – | – | – | – | – | – | – | – | 3400 | – | – | – | 290 | – | – | – | 1900 | – |
| COc1ccc(/C=C/C(=O)c2ccccc2-c2ccc(F)nc2)cc1OC | 1000 | – | 1200 | 1300 | 1600 | 2800 | – | – | – | – | – | – | – | – | – | – | – | – | – | – |
| COc1ccc(C(=O)/C=C/c2ccccc2-c2ccc(F)nc2)cc1OC | 17000 | – | 17000 | 15000 | 17000 | 41000 | – | – | – | – | – | – | – | – | – | – | – | – | – | – |
| COc1ccc(/C=C/C(=O)c2ccccc2-c2cccc(F)c2)cc1OC | 150 | – | 330 | 160 | 650 | 1200 | – | – | – | – | – | – | – | – | – | – | – | – | – | – |
| COc1ccc(C(=O)/C=C/c2ccccc2-c2ccc(F)nc2)cc1 | 8200 | – | > 50000 | 10000 | 13000 | 13000 | – | – | – | – | – | – | – | – | – | – | – | – | – | – |
| COc1ccc(C(=O)/C=C/c2ccccc2-c2ccc(F)cc2)cc1OC | 6600 | – | 7500 | 8300 | 7600 | 7100 | – | – | – | – | – | – | – | – | – | – | – | – | – | – |
| COc1ccc(/C=C/C(=O)c2ccccc2-c2ccc(OC)c(OC)c2)cc1 | 600 | – | 1600 | 890 | 320 | 1100 | – | – | – | – | – | – | – | – | – | – | – | – | – | – |
| COc1ccc(/C=C/C(=O)c2ccccc2-c2ccc(F)nc2)cc1 | 290 | – | 930 | 330 | 160 | 2700 | – | – | – | – | – | – | – | – | – | – | – | – | – | – |

— ChEMBL document CHEMBL3393048, “Discovery of potent cytotoxic ortho-aryl chalcones as new scaffold targeting tubulin and mitosis with affinity-based fluorescence” (J Med Chem, 2014)
